ChEMBL document CHEMBL2169868, “Flavone-based novel antidiabetic and antidyslipidemic agents” (J Med Chem, 2012)

How the values were obtained:
[1] = Cmax in Sprague-Dawley rat at 2.5 mg/kg, iv by LC-MS/MS method; assay type: ADME, organism-based; parameters: dose 2.5 mg/kg, route intravenous; conditions: in vivo
In short: (§1)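 Male Sprague−Dawley rats given a single 2.5 mg/kg iv dose; one formulation was DMF/PG/water (2:4:4), 0.2 μ filtered. Blood drawn from 0.08 to 48 h. Plasma assayed by LC-MS/MS with linear range 0.78−400 ng/mL.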

Syrian golden hamster [2] = assay: Antidyslipidemic activity in high fructose and high-fat diet fed dyslipidemic Syrian golden hamster model assessed as reduction in glycerol level at 10 mg/kg/day, po for 7 day, po; assay type: functional, Mesocricetus auratus; parameters: scale not given: the % may be the effect or the level left
In short: (§2)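 Syrian golden hamsters fed high-fructose high-fat diet; oral dosing in 1% gum acacia at 10, 30, 100 mg/kg (or 25 mg/kg) for 7 days, sham control given vehicle; plasma TG, cholesterol, LDL-C, HDL-C, glycerol and NEFA (kits), lipoprotein lipase activity and body weight; % change versus HFD control, six hamsters per group.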

Mus musculus [3] = assay: Antidiabetic activity in diabetic C57BL/KsJ db/db mouse model assessed as reduction in postprandial glucose level in hyperglycemia at 25 mg/kg, po measured 2 hrs post dose; assay type: functional; parameters: scale not given: the % may be the effect or the level left
In short: (§3)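 db/db mice (C57BL/KsJ, 12−18 weeks, 40−50 g; selected by glucose 200−350 mg/dL) dosed orally daily for 10 consecutive days at 1, 3, 10, 25 or 50 mg/kg; postprandial blood glucose profile recorded on day 6 with food access interrupted; mean % change versus vehicle in 5 animals per group; Student t test.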

Syrian golden hamster [4] = assay: Reduction in body weight in high fructose and high-fat diet fed dyslipidemic Syrian golden hamster model at 30 mg/kg/day, po for 7 days; assay type: functional, Mesocricetus auratus; parameters: scale not given: the % may be the effect or the level left
In short: (§4)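 HFD-fed Syrian golden hamsters, six per group, fed a high-fructose diet. Oral dosing in 1% gum acacia for 7 days. Sham group received vehicle. Plasma TG was measured and body weight tracked. Results given as % change versus HFD control.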

Mus musculus [5] = assay: Antidyslipidemic activity in diabetic C57BL/KsJ db/db mouse model assessed as increase in plasma HDL-C/cholesterol ratio at 25 mg/kg, po qd for 10 days; assay type: functional
In short: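 db/db mice (blood glucose 200−350, TG 170−250, cholesterol 170−250, HDL-C 32−40 mg/dL) dosed orally at 25 mg/kg daily for 10 days; retro-orbital blood taken on day 11 for plasma TG, cholesterol and HDL-C (and HDL-C/CHOL ratio); mean % change versus vehicle control, 5 mice per group; Student t test.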

Mus musculus [6] = assay: Reduction in body weight in diabetic C57BL/KsJ db/db mouse model in hyperglycemia at 25 mg/kg, po qd for 10 days relative to untreated control; assay type: functional; parameters: scale not given: the % may be the effect or the level left
In short: (§5)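 db/db mice (C57BL/KsJ, 12−18 weeks, 40−50 g, glucose 200−350 mg/dL), housed at 23 ± 2.0 °C on a 12 h light cycle. Oral dosing daily for 10 days. Blood glucose checked each morning through day 9. Body weight recorded daily from day 1 to day 10. Mean % change versus vehicle, 5 mice per group; Student t test.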

Mus musculus [7] = assay: Antidiabetic activity in po dosed diabetic C57BL/KsJ db/db mouse model assessed as reduction in postprandial glucose level in hyperglycemia measured 2 hrs post dose; assay type: functional; in short: as §3
[8] = Tmax in Sprague-Dawley rat at 25 mg/kg, po by LC-MS/MS method; assay type: ADME, organism-based; parameters: dose 25 mg/kg, route oral; conditions: in vivo
In short: (§6)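 Male Sprague−Dawley rats given a single 25 mg/kg oral dose (aqueous 0.5% methyl cellulose suspension for one compound). Blood drawn from 0.08 to 48 h. LC-MS/MS, linear range 0.78−400 ng/mL.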

Syrian golden hamster [9] = assay: Antidyslipidemic activity in high fructose and high-fat diet fed dyslipidemic Syrian golden hamster model assessed as reduction in triglyceride level at 30 mg/kg/day, po for 7 day, po; assay type: functional, Mesocricetus auratus; parameters: scale not given: the % may be the effect or the level left; in short: as §4
Syrian golden hamster [10] = assay: Antidyslipidemic activity in high fructose and high-fat diet fed dyslipidemic Syrian golden hamster model assessed as reduction in LDL-cholesterol level at 25 mg/kg/day for 7 days; assay type: functional, Mesocricetus auratus; parameters: scale not given: the % may be the effect or the level left; in short: as §2
Syrian golden hamster [11] = assay: Antidyslipidemic activity in high fructose and high-fat diet fed dyslipidemic Syrian golden hamster model assessed as reduction in cholesterol level at 30 mg/kg/day, po for 7 day, po; assay type: functional, Mesocricetus auratus; parameters: scale not given: the % may be the effect or the level left
Mus musculus [12] = assay: Antihyperglycemic activity in diabetic C57BL/KsJ db/db mouse model assessed as reduction in hyperglycemia at 25 mg/kg, po qd for 10 days; assay type: functional; parameters: scale not given: the % may be the effect or the level left; in short: as §5
[13] = Cmax in Sprague-Dawley rat at 25 mg/kg, po by LC-MS/MS method; assay type: ADME, organism-based; parameters: dose 25 mg/kg, route oral; conditions: in vivo; in short: as §6
Mus musculus [14] = assay: Antidiabetic activity in diabetic C57BL/KsJ db/db mouse model assessed as reduction in postprandial glucose level in hyperglycemia at 10 mg/kg, po measured 2 hrs post dose; assay type: functional; parameters: scale not given: the % may be the effect or the level left; in short: as §3
Syrian golden hamster [15] = assay: Antidyslipidemic activity in high fructose and high-fat diet fed dyslipidemic Syrian golden hamster model assessed as increase in lipoprotein lipase level at 10 mg/kg/day, po for 7 day, po; assay type: functional, Mesocricetus auratus; in short: as §2
Syrian golden hamster [16] = assay: Antidyslipidemic activity in high fructose and high-fat diet fed dyslipidemic Syrian golden hamster model assessed as increase in HDL-cholesterol level at 25 mg/kg/day for 7 days; assay type: functional, Mesocricetus auratus
Syrian golden hamster [17] = assay: Antidyslipidemic activity in high fructose and high-fat diet fed dyslipidemic Syrian golden hamster model assessed as reduction in triglyceride level at 10 mg/kg/day, po for 7 day, po; assay type: functional, Mesocricetus auratus; parameters: scale not given: the % may be the effect or the level left; in short: as §2
Syrian golden hamster [18] = assay: Antidyslipidemic activity in high fructose and high-fat diet fed dyslipidemic Syrian golden hamster model assessed as reduction in triglyceride level at 100 mg/kg/day, po for 7 days; assay type: functional, Mesocricetus auratus; parameters: scale not given: the % may be the effect or the level left; in short: as §4
[19] = Mean residence time in Sprague-Dawley rat at 2.5 mg/kg, iv by LC-MS/MS method; assay type: ADME, organism-based; parameters: dose 2.5 mg/kg, route intravenous; conditions: in vivo; in short: as §1
Syrian golden hamster [20] = assay: Reduction in body weight in high fructose and high-fat diet fed dyslipidemic Syrian golden hamster model at 100 mg/kg/day, po for 7 days; assay type: functional, Mesocricetus auratus; parameters: scale not given: the % may be the effect or the level left; in short: as §4
Syrian golden hamster [21] = assay: Antidyslipidemic activity in high fructose and high-fat diet fed dyslipidemic Syrian golden hamster model assessed as reduction in triglyceride level at 10 to 100 mg/kg/day for 7 days; assay type: functional, organism-based; conditions: Mesocricetus auratus; in short: as §2
Mus musculus [22] = assay: Antidiabetic activity in diabetic C57BL/KsJ db/db mouse model assessed as improvement in glucose tolerance in hyperglycemia at 1 mg/kg, po measured 2 hrs post dose; assay type: functional
Syrian golden hamster [23] = assay: Antidyslipidemic activity in high fructose and high-fat diet fed dyslipidemic Syrian golden hamster model assessed as increase in lipoprotein lipase level at 30 mg/kg/day, po for 7 day, po; assay type: functional, Mesocricetus auratus; in short: as §2
Syrian golden hamster [24] = assay: Antidyslipidemic activity in high fructose and high-fat diet fed dyslipidemic Syrian golden hamster model assessed as reduction in body weight at 25 mg/kg/day for 7 days; assay type: functional, Mesocricetus auratus; parameters: scale not given: the % may be the effect or the level left; in short: as §2
Syrian golden hamster [25] = assay: Antidyslipidemic activity in high fructose and high-fat diet fed dyslipidemic Syrian golden hamster model assessed as reduction in glycerol level at 100 mg/kg/day, po for 7 days; assay type: functional, Mesocricetus auratus; parameters: scale not given: the % may be the effect or the level left; in short: as §2
Syrian golden hamster [26] = assay: Antidyslipidemic activity in high fructose and high-fat diet fed dyslipidemic Syrian golden hamster model assessed as reduction in LDL-cholesterol level at 10 to 100 mg/kg/day for 7 days; assay type: functional, organism-based; conditions: Mesocricetus auratus; in short: as §2
Mus musculus [27] = assay: Antidiabetic activity in diabetic C57BL/KsJ db/db mouse model assessed as reduction in postprandial glucose level in hyperglycemia at 50 mg/kg, po measured 2 hrs post dose; parameters: scale not given: the % may be the effect or the level left
Syrian golden hamster [28] = assay: Antidyslipidemic activity in high fructose and high-fat diet fed dyslipidemic Syrian golden hamster model assessed as increase in HDL-cholesterol level at 10 mg/kg/day, po for 7 day, po; assay type: functional, Mesocricetus auratus; in short: as §2

Work on `CC(C)(C)NC[C@H](O)COc1ccc2c(=O)cc(-c3cc(OCc4ccccc4)cc(OCc4ccccc4)c3)oc2c1` yielded a Cmax [1] of 523 ng/mL, an Activity (Syrian golden hamster [2]) of 14.4% and an Activity (Mus musculus [3]) of 38.3%. The Activity (Syrian golden hamster [4]) was 10.2%, the “Percent increase in HDL-C/cholesterol ratio vs vehicle” value (Mus musculus [5]) was 92.5 and the Activity (Mus musculus [6]) was 28.2%. For the same molecule, the ED50 (Mus musculus [7]) was 1.72 mg/kg, the Tmax [8] was 8 h and the Activity (Syrian golden hamster [9]) was 39.8%. For the same molecule, the Activity (Syrian golden hamster [10]) was 30.1%, the Activity (Syrian golden hamster [11]) was 27.2% and the Activity (Mus musculus [12]) was 55.4%. The Cmax [13] was 70.3 ng/mL, the Activity (Mus musculus [14]) was 28.8% and the Activity (Syrian golden hamster [15]) was 13.2%. The Activity (Syrian golden hamster [16]) was 20.5%, the Activity (Syrian golden hamster [17]) was 21.2% and the Activity (Syrian golden hamster [18]) was 76.3%. The MRT [19] was 13.5 h, the Activity (Syrian golden hamster [20]) was 12.5% and the Activity (Syrian golden hamster [21]) was “Dose-dependent effect”. The Activity (Mus musculus [22]) was 21.46%, the Activity (Syrian golden hamster [23]) was 31.2% and the Activity (Syrian golden hamster [24]) was 14.3%. For the same molecule, the Activity (Syrian golden hamster [25]) was 50.5%, the Activity (Syrian golden hamster [26]) was “Dose-dependent effect” and the Activity (Mus musculus [27]) was 39.1%. For the same molecule, the Activity (Syrian golden hamster [28]) was 9.37%.
